Numbering of substitutions follows the chain as printed. Blank lines part the entries; values can stand above or below the compound they belong to.
Assays:
IDE E341A = target: T1, IDE E341A (Homo sapiens, UniProt P14735, E341A); assay: Hydrolysis of dual labelled Aβ16–23 by the E341A exosite mutant; assay type: biochemical
T1 sequence (P14735 1-1019 E341A): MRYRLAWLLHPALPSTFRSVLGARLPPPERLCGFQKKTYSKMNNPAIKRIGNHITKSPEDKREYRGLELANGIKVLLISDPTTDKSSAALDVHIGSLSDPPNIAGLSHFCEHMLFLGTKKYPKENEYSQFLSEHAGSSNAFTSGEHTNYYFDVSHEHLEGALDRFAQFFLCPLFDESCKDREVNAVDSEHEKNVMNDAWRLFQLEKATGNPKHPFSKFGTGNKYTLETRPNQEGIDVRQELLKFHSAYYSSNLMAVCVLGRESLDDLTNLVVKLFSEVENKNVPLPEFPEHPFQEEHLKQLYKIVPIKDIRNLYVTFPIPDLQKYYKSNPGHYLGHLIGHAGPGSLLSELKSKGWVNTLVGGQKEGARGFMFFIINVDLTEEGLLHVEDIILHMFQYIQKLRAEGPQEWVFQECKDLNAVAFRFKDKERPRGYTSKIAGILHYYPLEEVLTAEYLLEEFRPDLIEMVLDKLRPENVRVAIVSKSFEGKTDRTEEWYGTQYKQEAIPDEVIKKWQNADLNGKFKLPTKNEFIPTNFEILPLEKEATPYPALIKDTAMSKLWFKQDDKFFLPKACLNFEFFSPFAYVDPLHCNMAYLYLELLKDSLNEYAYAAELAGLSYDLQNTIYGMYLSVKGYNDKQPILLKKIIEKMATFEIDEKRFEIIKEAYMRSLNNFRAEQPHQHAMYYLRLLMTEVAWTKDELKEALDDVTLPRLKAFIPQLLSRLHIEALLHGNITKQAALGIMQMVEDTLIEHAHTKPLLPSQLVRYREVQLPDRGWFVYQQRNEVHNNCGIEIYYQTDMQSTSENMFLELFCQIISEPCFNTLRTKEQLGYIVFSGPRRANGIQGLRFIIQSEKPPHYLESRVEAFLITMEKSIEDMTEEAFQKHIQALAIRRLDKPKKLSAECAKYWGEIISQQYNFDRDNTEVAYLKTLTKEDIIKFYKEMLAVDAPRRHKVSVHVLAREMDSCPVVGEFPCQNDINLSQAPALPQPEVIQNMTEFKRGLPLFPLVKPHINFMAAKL

Cell permeability = assay type: in vitro ADME
hIDE = target: T2, hIDE (Homo sapiens, UniProt P14735); assay: Hydrolysis of unlabelled native insulin by hIDE; assay type: biochemical; details: at 100µM
T2 sequence (P14735 1-1019): T1 sequence (P14735 1-1019 E341A) with A341E

Cell medium stability = assay type: in vitro ADME
[1] = Solubility in PBS from a DMSO stock solution; assay type: physicochemical
[2] = LogD7.4, PBS/octanol partition from a DMSO stock solution; assay type: physicochemical; details: compared with 5
[3] = tested on: SH-SY5Y neuroblastoma cells (APPswe, APPwt); assay: Cellular assay in the amyloid pathway; assay type: cell-based, human
Method in brief: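 SH-SY5Y cells stably expressing human APP751 Swedish or […], grown in DMEM/10% FCS at 37 °C, 5% CO2. Treated 24 h after seeding with vehicle or test compound (10 mM DMSO stock). Medium cleared at 1000 × g and assayed by ELISA: Aβ1–40 diluted 1:10, Aβ1–42 undiluted. Duplicates from three experiments, normalised to untreated cells. RIPA lysates immunoblotted: 12 µg Bis-Tris gel; CTFs 30 µg Tris-Tricine gel.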

β-pancreatic cells = assay: Insulin secretion by β-pancreatic cells; assay type: cell-based
hepatocytes = assay: Repression of PEPCK by insulin on hepatocytes; assay type: cell-based
[4] = target: T3, Human recombinant IDE (IDEwt) (Homo sapiens, UniProt P14735); assay type: biochemical; details: for activity on Aβ16–23 hydrolysis (in words): IDEwt
T3 sequence (P14735 1-1019): T1 sequence (P14735 1-1019 E341A) with A341E

[5] = 0.1 or 10 µM, 24 h and 48 h, APPswe and APPwt SY5Y

behaviour as inhibitor (IDE E341A): full inhibitor
Structure (SMILES): COC(=O)[C@H](Cc1c[nH]cn1)NC(=O)CN(CC(=O)O)Cc1ccccc1 [Compound 1, (S)-2-[2-(Benzyl-carboxymethyl-amino)-acetylamino]-3-(1H-imidazol-4-yl)-propionic acid methyl ester]

crossing of cell membranes (in words) (Cell permeability): does not cross easily cell membranes
Structure (SMILES): CNC(=O)[C@H](Cc1c[nH]cn1)NC(=O)CN(CCCc1ccccc1)CC(=O)O [Compound 5, ((((S)-2-(1H-Imidazol-4-yl)-1-methylcarbamoyl-ethylcarbamoyl)-methyl)-(3-phenylpropyl)-amino)-acetic acid]

residual activation of insulin hydrolysis (hIDE): 50 % of 5 activity
half-life (Cell medium stability): 11.3 h
solubility (in words) [1]: good solubility
logD7.4 (in words) [2]: higher
repression of PEPCK by insulin on hepatocytes (hepatocytes): nor modify
Structure (SMILES): CNC(=O)[C@H](Cc1c[nH]cn1)NC(=O)CN(CCCc1ccccc1)CC(=O)OC [Compound 8, ((((S)-2-(1H-Imidazol-4-yl)-1-methylcarbamoyl-ethyl-carbamoyl)-methyl)-(3-phenylpropyl)-amino)-acetic acid methyl ester]
effect on APP holoproteins and on CTFs [3]: No effect
extracellular levels of Aβ1–40 [3, 5]: dose-dependent increase
extracellular levels of Aβ1–42 [3, 5]: dose-dependent increase
level of insulin secreted by β-pancreatic cells (β-pancreatic cells): did neither affect

activity on Aβ16–23 hydrolysis (in words) [4]: completely abolish activity
Structure (SMILES): COC(=O)[C@H](Cc1c[nH]cn1)NC(=O)CN(CC(=O)O)C(=O)c1ccccc1 [Compound 7, (S)-2-(2-(Benzoyl-carboxymethyl-amino)-acetylamino)-3-(1H-imidazol-4-yl)-propionic acid methyl ester]

activity on Aβ16–23 hydrolysis (in words) [4]: completely abolish activity
Structure (SMILES): COC(=O)[C@H](Cc1ccccc1)NC(=O)CN(CC(=O)O)Cc1ccccc1 [Compound 6, (S)-2-(2-(Benzyl-carboxymethyl-amino)-acetylamino)-3-phenyl-propionic acid methyl ester]

Structure (SMILES): O=C(O)CN(CCN(CC(=O)O)CC(=O)O)CC(=O)O [EDTA, reference compound]
inhibition by reference inhibitor ([4]; at 2 mM): 100%

Source: publication PMC4128174 (European journal of medicinal chemistry, 2014)
